3 molecules from ChEMBL document CHEMBL1121917, “Structure--activity relationships in a broad-spectrum anthelmintic series. Acid chloride phenylhydrazones. 1. Aryl substitutions and chloride variations” (1981) can be followed below.

Assay [1] is filed under the species Canis familiaris. Briefly: Percent reduction in Uncinaria eggs per gram, after oral treatment of 10 mg/dog dose of compound in a double treatment. The class given is functional, Canis lupus familiaris, Egg.
Assay [2] is filed under the species Canis familiaris. Briefly: Percent reduction in Uncinaria eggs per gram, after oral treatment of 20 mg/dog dose of compound in a triple treatment. The class given is functional, Canis lupus familiaris, Egg.
For assay [3], the species on record is Canis familiaris. Briefly: Percent reduction in Uncinaria eggs per gram, after oral treatment of 25 mg/dog dose of compound in a single treatment. The class given is functional, Canis lupus familiaris, Egg.
For assay [4], the species on record is Canis familiaris. Briefly: Percent reduction in Ancylostoma eggs per gram, after oral treatment of 20 mg/dog dose of compound in a single treatment. It is filed as functional, Canis lupus familiaris, Egg. In a few lines:
(§1)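 Dogs naturally infected with Toxascaris leonina were experimentally infected with mixed Ancylostoma caninum and Uncinaria stenocephala larvae. Finely ground compound was given orally in gelatin capsules. Fecal egg counts were taken three times before and three times after treatment, and activity was taken as the fall in egg counts.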

For assay [5], the species on record is Canis familiaris. Briefly: Percent reduction in Ancylostoma eggs per gram, after oral treatment of 20 mg/dog dose of compound in a triple treatment. It is filed as functional, Canis lupus familiaris, Egg. In a few lines: as §1
Assay [6] is filed under the species Canis familiaris. The assay can be described thus: Percent reduction in Ancylostoma eggs per gram, after oral treatment of 25 mg/dog dose of compound in a single treatment. It is filed as functional, Canis lupus familiaris, Egg. In a few lines: as §1
Assay [7] is filed under the species Canis familiaris. Briefly: Percent reduction in Ancylostoma eggs per gram, after oral treatment of 10 mg/dog dose of compound in a double treatment. The class given is functional, Canis lupus familiaris, Egg. In short, it runs like this:
as §1

Assay [8] is filed under the species Mus musculus. Briefly: Percent clearance of Hymenolepis nana from mouse after oral treatment of 1.5 mg/mouse/day. The class given is functional. In a few lines:
(§2)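 Mice naturally carrying Syphacia obvelata were experimentally infected with Nematospiroides dubius and Hymenolepis nana, then grouped after a 2-week prepatency. Finely ground compound was suspended in aqueous 0.10% carboxymethylcellulose, 0.04% polysorbate 80 and 0.0042% polyparaben, and 0.1 mL was given orally by cannula once daily for 4 days to five mice. Necropsy followed 2 days later, scoring presence or absence of each parasite. Control clearance was subtracted from the treated clearance.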

Assay [9] has as its system Ovis aries. The assay can be described thus: Percent reduction in Trichuris eggs per gram, after treatment with 100 mg/kg dose of compound perorally in sheep. It is filed as functional, Egg. As to conditions: route oral. In a few lines: (§3)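 Naturally parasitized lambs, dosed orally either with a suspension by stomach tube or with finely ground compound in gelatin capsules by balling gun. Activity was scored by the clinical test method, meaning a significant fall in helminth egg counts after treatment.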

In assay [10] the test system is Ovis aries. Briefly: Percent reduction in Haemonchus eggs per gram, after treatment with 100 mg/kg dose of compound perorally in sheep. It is filed as functional, Egg. The following applies: route oral. In a few lines:
(§4)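 Naturally parasitized lambs received compound orally, either as the aqueous suspension by stomach tube or as finely ground powder in gelatin capsules by balling gun. Activity was judged by the clinical test method, as a significant decrease in posttreatment helminth egg counts.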

The subject of assay [11] is Ovis aries. Briefly: Percent reduction in Haemonchus eggs per gram, after treatment with 200 mg/kg dose of compound perorally in sheep. The class given is functional, Egg. The following applies: dose 200 mg/kg; route oral. In short, it runs like this: (§5)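 Naturally parasitized lambs were dosed orally at the stated mg/kg. Dosing was either as a suspension of finely ground compound by stomach tube, or as ground compound weighed into gelatin capsules and given by balling gun. Activity was scored by the clinical test method: the decrease in posttreatment helminth eggs per gram.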

Assay [12] deals with Ovis aries. Briefly: Percent reduction in Oesophagostomum eggs per gram, after treatment with 100 mg/kg dose of compound perorally in sheep. As to conditions: route oral. The class given is functional, Egg. In short, it runs like this: as §5
The subject of assay [13] is Ovis aries. Briefly: Percent reduction in Oesophagostomum eggs per gram, after treatment with 200 mg/kg dose of compound perorally in sheep. It is filed as functional, Egg. The following applies: dose 200 mg/kg; route oral. In a few lines:
as §5

Assay [14] has as its system Ovis aries. Briefly: Percent reduction in Trichostrongylus eggs per gram, after treatment with 100 mg/kg dose of compound perorally in sheep. It is filed as functional, Egg. The following applies: route oral. In a few lines:
as §3

Assay [15] deals with Ovis aries. The assay can be described thus: Percent reduction in Ostertagia eggs per gram, after treatment with 100 mg/kg dose of compound perorally in sheep. It is filed as functional, Egg. As to conditions: route oral. In a few lines: as §5
Assay [16] relates to Ovis aries. Briefly: Percent reduction in Ostertagia eggs per gram, after treatment with 200 mg/kg dose of compound perorally in sheep. As to conditions: route oral. It is filed as functional, Egg. In short, it runs like this:
as §3

Assay [17] relates to Ovis aries. Briefly: Percent reduction in Trichostrongylus eggs per gram, after treatment with 200 mg/kg dose of compound perorally in sheep. The class given is functional, Egg. The following applies: route oral. In a few lines: as §3
For assay [18], the system named is Ovis aries. The assay can be described thus: Percent reduction in Strongyloides eggs per gram, after treatment with 100 mg/kg dose of compound perorally in sheep. The class given is functional, Egg. The following applies: route oral. In short, it runs like this:
as §3

The species named for assay [19] is Mus musculus. Briefly: Percent clearance of Syphacaia obvelata from mouse after oral treatment of 1.5 mg/mouse/day. The class given is functional. In a few lines: as §2
For assay [20], the species on record is Canis familiaris. Briefly: Percent reduction in Uncinaria eggs per gram, after oral treatment of 20 mg/dog dose of compound in a single treatment. The class given is functional, Canis lupus familiaris, Egg.
Assay [21] relates to Ovis aries. Briefly: Percent reduction in Strongyloides eggs per gram, after treatment with 200 mg/kg dose of compound perorally.
The test system of assay [22] is Ovis aries. Briefly: Percent reduction in Trichostrongylus eggs per gram, after treatment with 150 mg/kg dose of compound intraperitoneally in sheep. The following applies: route intraperitoneal.
Assay [23] is filed under the species Mus musculus. Briefly: Percent clearance of Nematospiroides dubius from mouse after oral treatment of 7.55 mg/mouse/day. The class given is functional. In a few lines: as §2
The species named for assay [24] is Mus musculus. Briefly: Percent clearance of Hymenolepis nana from mouse after oral treatment of 7.5 mg/mouse/day. It is filed as functional. In short, it runs like this: as §2
Assay [25] concerns Ovis aries. Briefly: Percent reduction in Cooperia eggs per gram, after treatment with 100 mg/kg dose of compound perorally in sheep. It is filed as functional, Egg. As to conditions: route oral. In short, it runs like this: as §4
Assay [26] relates to Ovis aries. The assay can be described thus: Percent reduction in Haemonchus eggs per gram, after treatment of 100 mg/kg dose of compound perorally in sheep. As to conditions: route oral. The class given is functional, Egg. In a few lines: as §4

Take `CCCCOc1ccc(/C(Cl)=N/Nc2ccccc2)cc1`: the Reduction in the assay listed under Canis familiaris [1] turned out to be 75%; in the assay filed under Canis familiaris [2], 100%; in the assay listed under Canis familiaris [3], 67%; in the assay listed under Canis familiaris [4], 86%; in the assay listed under Canis familiaris [5] it was 0%; in the assay listed under Canis familiaris [6], 100%. Further, the Reduction in the assay listed under Canis familiaris [7] turned out to be 92%; in the assay with Ovis aries [9], 100%; in the assay on Ovis aries [10], 100%; in the assay with Ovis aries [11], 100%; in the assay with Ovis aries [12] it was 100%; with Ovis aries [13], 100%. Moreover, the Reduction with Ovis aries [14] worked out at 100%; with Ovis aries [15], 100%; in the assay on Ovis aries [16], 100%; in the assay with Ovis aries [17] it was 100%; in the assay on Ovis aries [18], 32%; in the assay listed under Canis familiaris [20], 86%. In addition, the Reduction in the assay on Ovis aries [21] is listed as 100%; in the assay on Ovis aries [22], 0%. Moreover, the Parasite_Clearance in the assay filed under Mus musculus [8] and in the assay filed under Mus musculus [19] was 100% each time.
On to `O=[N+]([O-])c1ccc(/C(Cl)=N/Nc2ccccc2)cc1`, for which the Parasite_Clearance in the assay listed under Mus musculus [23] and in the assay listed under Mus musculus [24] was 0% in each case.
As to `Cl/C(=N\Nc1ccc(Cl)c(Cl)c1Cl)c1ccccc1`, the Reduction came to 0% in the assay on Ovis aries [9]; 0% in the assay on Ovis aries [12]; 0% with Ovis aries [14]; 0% with Ovis aries [15]; 89% in the assay on Ovis aries [25]; 0% in the assay on Ovis aries [26]. In addition, the Reduction with Ovis aries [18] is 95%.
